Laboratory results reported in PMC5519669 (Forensic Toxicology, 2017).
Entries after “also recorded” stand apart in the source; their conditions may differ.

What was measured:
[1] = Clearance in rat liver microsome incubation; assay type: in vitro ADME; conditions: for half-life at 1 µM / microsomal CLint at 1 µM: male, Sprague-Dawley, rat, pooled rat liver microsomes, pH 7.4; for Parent compound after incubation: rat liver microsome incubations, after 3 h incubations; for ER (extraction ratio) / CLH (estimated hepatic clearance) / CLint (estimated intrinsic clearance): rat liver microsomes; for CLH (estimated hepatic clearance): from CLint and liver blood flow; for CLint (estimated intrinsic clearance): scaled to whole-liver dimensions
[2] = Clearance in human liver microsome incubation; assay type: in vitro ADME; conditions: for Parent compound after incubation: human liver microsome incubations, after 3 h incubations; for ER (extraction ratio) / CLH (estimated hepatic clearance) / CLint (estimated intrinsic clearance): human liver microsomes; for CLH (estimated hepatic clearance): from CLint and liver blood flow; for CLint (estimated intrinsic clearance): scaled to whole-liver dimensions
[3] = Rat plasma kinetics after intraperitoneal injection; assay type: in vivo; conditions: for AUC(0-inf) / AUC(0-t) / Cmax / half-life: 3 mg/kg; for half-life: non-compartmental analysis; for Untransformed parent compound in plasma: 24 h post-dosing
male rats = experiment: Rectal body temperature; assay type: in vivo, rat; conditions: 3 mg/kg i.p.; for Hypothermic effect compared to vehicle injection: 3 mg/kg; for Mean rectal body temperature versus vehicle: at 15 and 30 min and 1, 2, and 4 h post-injection
How it was run: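 Male Long–Evans rats (49 days old, jugular-catheterised, n = 4/group) were housed singly in metabolic cages and given test compound i.p. at 3 mg/mL in 7.8% polysorbate 80/92.2% saline at 1 mL/kg, with a vehicle group. Rectal temperature was taken by digital thermometer 15 min pre-dose and 15, 30 min, 1, 2, 4, 8, 24 h post-dose. Analysis used mixed two-factor ANOVA, then Dunnett's tests versus vehicle per time point.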

[4] = male, human, pooled human liver microsomes, pH 7.4
[5] = male, Long-Evans, rat, plasma, ip
[6] = male, Long-Evans, rat, plasma, ip, Half-life, rat plasma, 3 mg/kg i.p.

Compound | half-life at 1 µM [1] [min] | microsomal CLint at 1 µM [1] [µL/min/mg] | Parent compound after incubation [1] | ER (extraction ratio) [1] | CLH (estimated hepatic clearance) [1] [mL/min/kg body wt.] | CLint (estimated intrinsic clearance) [1] [mL/min/kg body wt.] | Parent compound after incubation [2] | ER (extraction ratio) [2] | CLH (estimated hepatic clearance) [2] [mL/min/kg body wt.] | CLint (estimated intrinsic clearance) [2] [mL/min/kg body wt.] | half-life at 1 µM [2, 4] [min] | AUC(0-inf) [3, 5] [ng·h/mL] | AUC(0-t) [3, 5] [ng·h/mL] | Cmax [3, 5] [ng/mL] | half-life [3, 6] [min] | Untransformed parent compound in plasma ([3]; rat plasma, 3 mg/kg i.p.) | Hypothermic effect compared to vehicle injection (male rats) | Mean rectal body temperature versus vehicle (male rats) | further results
CCCCCn1cc(C(=O)NC(C)(C)c2ccccc2)c2ccccc21 [CUMYL-PICA, 1-pentyl-N-(2-phenylpropan-2-yl)-1H-indole-3-carboxamide] | 2.24 | 310 | still detectible | 0.91 | 50.22 | 556.88 | still detectible | 0.87 | 17.43 | 135.46 | 5.92 | 1210 | 1090 | 130 | 420 | detectible | produced hypothermic effects; also recorded: moderate hypothermic effects | significantly reduced | CL/F (observed apparent clearance) ([3]; rat plasma, 3 mg/kg i.p.): 43.31 mL/min/kg body wt.; half-life ([3]; rat plasma, 3 mg/kg i.p.): 436 min
CC(C)(NC(=O)c1cn(CCCCCF)c2ccccc12)c1ccccc1 [5F-CUMYL-PICA, 1-(5-fluoropentyl)-N-(2-phenylpropan-2-yl)-1H-indole-3-carboxamide] | 1.19 | 580 | still detectible | 0.95 | 52.44 | 1048.24 | still detectible | 0.96 | 19.15 | 453.05 | 1.77 | 843 | 582 | 65.2 | 720 | detectible | produced hypothermic effects; also recorded: moderate hypothermic effects | significant hypothermic effects | microsomal CLint at 1 µM [2, 4]: 390 µL/min/mg
